Test results from ChEMBL document CHEMBL4311973, “Synthesis of cinnamic acid derivatives and leishmanicidal activity against Leishmania braziliensis” (Eur J Med Chem, 2019).
Active and inactive are the calls of the source. No cut-off for these calls is given here.

Key:
[1] = Solubility of compound in 0.1% DMSO by light microscopy; type: physicochemical
In short: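 Compounds taken up in aqueous 5% DMSO, diluted in RPMI to 10 µM (final DMSO 0.1%), and inspected by light microscopy for crystal formation.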

Leishmania braziliensis [2] = test: Antileishmanial activity against Leishmania braziliensis MHOM/BR/75/M2904 amastigotes infected in […] cells assessed as cell viability at 10 uM incubated for 48 hrs by resazurin staining based assay (reference value: 10.71 %); type: functional
Leishmania braziliensis [3] = test: Antileishmanial activity against Leishmania braziliensis MHOM/BR/75/M2904 amastigotes infected in […] cells assessed as cell viability at 40 uM incubated for 48 hrs by resazurin staining based assay (reference value: 10.71 %); type: functional
Leishmania braziliensis [4] = test: Antileishmanial activity against Leishmania braziliensis MHOM/BR/75/M2904 amastigotes infected in […] cells assessed as cell viability at 1 uM incubated for 48 hrs by resazurin staining based assay (reference value: 10.71 %); type: functional
Leishmania braziliensis [5] = test: Antileishmanial activity against Leishmania braziliensis MHOM/BR/75/M2904 amastigotes infected in […] cells assessed as cell viability at 5 uM incubated for 48 hrs by resazurin staining based assay (reference value: 10.71 %); type: functional
RAW264.7 [6] = test: Cytotoxicity against […] RAW264.7 cells assessed as reduction in cell viability at 10 uM incubated for 48 hrs by resazurin staining based assay; conditions: raw264.7, 48 h
In short: (§1)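 RAW 264.7 macrophages treated 48 h with compound in RPMI (final DMSO 0.1%); survival measured by resazurin viability assay. Screening at 10 µM, IC50 range 1–80 µM. Controls amphotericin B 3.125 µg/mL and 0.1% DMSO; three independent experiments in internal quadruplicate.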

RAW264.7 [7] = test: Cytotoxicity against […] RAW264.7 cells assessed as reduction in cell viability incubated for 48 hrs by resazurin staining based assay; conditions: Mus musculus, RAW264.7, 48 h; in short: as §1
Leishmania braziliensis [8] = test: Antileishmanial activity against Leishmania braziliensis MHOM/BR/75/M2904 amastigotes infected in […] cells assessed as cell viability at 30 uM incubated for 48 hrs by resazurin staining based assay (reference value: 10.71 %); type: functional
Leishmania braziliensis [9] = test: Antileishmanial activity against Leishmania braziliensis MHOM/BR/75/M2904 promastigotes assessed as reduction in cell viability incubated for 48 hrs by resazurin staining based assay; type: functional, organism-based; conditions: MHOM/BR/75/M2904, 48 h
In short: (§2)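 Log-phase promastigotes exposed 48 h to compound in RPMI (final DMSO 0.1%); survival read by resazurin relative to DMSO. Screening at 10 µM; IC50 runs at 1–80 µM. Amphotericin B 3.125 µg/mL and 0.1% DMSO as controls; quadruplicate wells, two or three independent experiments; significance by one-way ANOVA with Dunnett post-test.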

Leishmania braziliensis [10] = test: Antileishmanial activity against Leishmania braziliensis MHOM/BR/75/M2904 promastigotes assessed as reduction in cell viability at 10 uM incubated for 48 hrs by resazurin staining based assay; type: functional, organism-based; in short: as §2
Leishmania braziliensis [11] = test: Antileishmanial activity against Leishmania braziliensis MHOM/BR/75/M2904 amastigotes infected in […] cells assessed as cell viability at 2.5 uM incubated for 48 hrs by resazurin staining based assay (reference value: 10.71 %); type: functional
Leishmania braziliensis [12] = test: Antileishmanial activity against Leishmania braziliensis MHOM/BR/75/M2904 amastigotes infected in […] cells assessed as cell viability at 20 uM incubated for 48 hrs by resazurin staining based assay (reference value: 10.71 %); type: functional
Leishmania braziliensis [13] = test: Cell cycle arrest in Leishmania braziliensis MHOM/BR/75/M2904 amastigotes infected in […] cells assessed as lobulated cell bodies incubated for 48 hrs by transmission electron microscopy; type: functional, organism-based
In short: (§3)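 Infected macrophage cultures treated with compound or DMSO control, then examined by transmission electron microscopy for parasite morphology within parasitophorous vacuoles (lobulation, multimembrane vesicles, chromatin fragments).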

Leishmania braziliensis [14] = test: Antileishmanial activity against Leishmania braziliensis MHOM/BR/75/M2904 amastigotes infected in […] cells assessed as reduction in cell viability incubated for 48 hrs by resazurin staining based assay; type: functional, organism-based; conditions: MHOM/BR/75/M2904, RAW264.7, 48 h
Leishmania braziliensis [15] = test: Induction of autophagy in Leishmania braziliensis MHOM/BR/75/M2904 amastigotes infected in […] RAW264.7 cells incubated for 48 hrs by transmission electron microscopy; type: functional, organism-based; in short: as §3
Leishmania braziliensis [16] = test: Antileishmanial activity against Leishmania braziliensis MHOM/BR/75/M2904 amastigotes infected in […] cells assessed as cell viability at 80 uM incubated for 48 hrs by resazurin staining based assay (reference value: 10.71 %); type: functional
Leishmania braziliensis [17] = test: Induction of apoptosis in Leishmania braziliensis MHOM/BR/75/M2904 amastigotes infected in […] RAW264.7 cells incubated for 48 hrs by transmission electron microscopy; type: functional, organism-based; in short: as §3
[18] = Selectivity index, ratio of IC50 of cytotoxicity against […] RAW264.7 cells to IC50 of antileishmanial activity against Leishmania braziliensis MHOM/BR/75/M2904 amastigotes infected in […] RAW264.7 cells; type: toxicity, cell-based; conditions: read-out: Ratio IC50
In short: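 Selectivity index from IC50 on RAW 264.7 macrophages over IC50 against intracellular amastigotes, both after 48 h by resazurin.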

RAW264.7 [19] = test: Cytotoxicity against […] RAW264.7 cells assessed as reduction in cell viability at 3.125 ug/ml incubated for 48 hrs by resazurin staining based assay; conditions: raw264.7, 48 h; in short: as §1

For `COc1ccc(/C=C/C(=O)Oc2ccc3c(c2)C(=O)OC3)cc1`, the solubility [1] was “Insoluble”.

With `O=C(/C=C/c1ccccc1)OCc1cn(Cc2ccc(Br)cc2)nn1` the solubility [1] was “Insoluble”.

In the case of `O=C(/C=C/c1ccccc1)OCc1cn(Cc2ccc(F)c(F)c2)nn1`, the Activity (Leishmania braziliensis [2]) is reported as 68.6 - 86.32%, the Activity (Leishmania braziliensis [3]) is reported as 72.41% and the Activity (Leishmania braziliensis [4]) is reported as 85.4%. The Activity (Leishmania braziliensis [5]) was 98.18%, the Activity (RAW264.7 [6]) was “Non-Toxic” and the IC50 (RAW264.7 [7]) was greater than 80 µM. For the same molecule, the Activity (Leishmania braziliensis [8]) was 95.13%, the IC50 (Leishmania braziliensis [9]) was 3.05 µM and the Activity (Leishmania braziliensis [10]) was “inactive”. The Activity (Leishmania braziliensis [11]) was 83.08% and the Activity (Leishmania braziliensis [12]) was 79.77%.

With `O=C(/C=C/c1ccccc1)OCCCc1cn(Cc2cc(Cl)ccc2Cl)nn1` the Activity (Leishmania braziliensis [2]) was 45.74%, the Activity (RAW264.7 [6]) was “Non-Toxic” and the Activity (Leishmania braziliensis [10]) was “Active”.

In the case of `O=C(/C=C/c1ccccc1)OCc1cn(Cc2ccc(I)cc2)nn1`, the solubility [1] is reported as “Insoluble”.

For `COc1ccc(Cn2cc(CCCOC(=O)/C=C/c3ccccc3)nn2)cc1`, the Activity (Leishmania braziliensis [2]) was 60.48% and the Activity (RAW264.7 [6]) was “Non-Toxic”.

For `O=C(/C=C/c1ccc(Cl)cc1)Oc1ccc2c(c1)C(=O)OC2`, the solubility [1] was “Insoluble”.

For `O=C(/C=C/c1ccccc1)OCc1cn(Cc2ccc(F)cc2)nn1`, the Activity (Leishmania braziliensis [2]) was 59.1%, the Activity (RAW264.7 [6]) was “Non-Toxic” and the Activity (Leishmania braziliensis [10]) was “inactive”.

In the case of `COc1cc(/C=C/C(=O)Oc2ccc3c(c2)C(=O)OC3)cc(OC)c1OC`, the Activity (Leishmania braziliensis [13]) is reported as “Active”, the Activity (Leishmania braziliensis [2]) is reported as 64.46 - 80.47% and the Activity (Leishmania braziliensis [3]) is reported as 46.33%. For the same molecule, the IC50 (Leishmania braziliensis [14]) was 8.27 µM, the Activity (Leishmania braziliensis [15]) was “Active” and the Activity (Leishmania braziliensis [16]) was 35.51%. The Activity (Leishmania braziliensis [5]) was 79.72%, the Activity (RAW264.7 [6]) was “Non-Toxic” and the IC50 (RAW264.7 [7]) was greater than 80 µM. For the same molecule, the Activity (Leishmania braziliensis [17]) was “Active”, the Activity (Leishmania braziliensis [8]) was 47.12% and the IC50 (Leishmania braziliensis [9]) was 7.58 µM. The Activity (Leishmania braziliensis [10]) was “Active”, the selectivity ratio [18] was greater than 9.67 and the Activity (Leishmania braziliensis [11]) was 74.54%. For the same molecule, the Activity (Leishmania braziliensis [12]) was 19.71%.

For `O=C(/C=C/c1ccccc1)OCCCc1cn(Cc2ccc(Cl)cc2)nn1`, the Activity (Leishmania braziliensis [2]) was 49.01%, the Activity (RAW264.7 [6]) was “Non-Toxic” and the Activity (Leishmania braziliensis [10]) was “Active”.

In the case of `O=C(/C=C/c1ccc([N+](=O)[O-])cc1)Oc1ccc2c(c1)C(=O)OC2`, the Activity (Leishmania braziliensis [2]) is reported as 59.54% and the Activity (RAW264.7 [6]) is reported as “Non-Toxic”.

With `O=C(/C=C/c1ccccc1)OCCCc1cn(Cc2ccc(F)c(F)c2)nn1` the Activity (Leishmania braziliensis [2]) was 47.85% and the Activity (RAW264.7 [6]) was “Non-Toxic”.

In the case of `O=C(/C=C/c1ccccc1)OCc1cn(Cc2ccc(C(F)(F)F)cc2)nn1`, the solubility [1] is reported as “Insoluble”.

With `O=C(/C=C/c1ccccc1)OCc1cn(Cc2ccc(OC(F)(F)F)cc2)nn1` the Activity (Leishmania braziliensis [2]) was 77.39%, the Activity (RAW264.7 [6]) was “Non-Toxic” and the Activity (Leishmania braziliensis [10]) was “inactive”.

For `COc1ccc(Cn2cc(COC(=O)/C=C/c3ccccc3)nn2)cc1`, the Activity (Leishmania braziliensis [2]) was 76%, the Activity (RAW264.7 [6]) was “Non-Toxic” and the Activity (Leishmania braziliensis [10]) was “inactive”.

With `O=C(/C=C/c1ccccc1)OCc1cn(Cc2ccc([N+](=O)[O-])cc2)nn1` the solubility [1] was “Insoluble”.

In the case of `O=C(/C=C/c1ccc(Br)cc1)Oc1ccc2c(c1)C(=O)OC2`, the Activity (Leishmania braziliensis [2]) is reported as 50.14%, the Activity (RAW264.7 [6]) is reported as “Non-Toxic” and the Activity (Leishmania braziliensis [10]) is reported as “Active”.

For `O=C(/C=C/c1ccccc1)OCc1cn(Cc2ccccc2)nn1`, the Activity (Leishmania braziliensis [2]) was 19.91%, the Activity (RAW264.7 [6]) was “Non-Toxic” and the Activity (Leishmania braziliensis [10]) was “inactive”.

With `C[C@@H]1[C@H](O)[C@@H](C)/C=C/C=C/C=C/C=C/C=C/C=C/C=C/[C@H](O[C@@H]2O[C@H](C)[C@@H](O)[C@H](N)[C@@H]2O)C[C@@H]2O[C@](O)(C[C@@H](O)C[C@@H](O)[C@H](O)CC[C@@H](O)C[C@@H](O)CC(=O)O[C@H]1C)C[C@H](O)[C@H]2C(=O)O` [AMPHOTERICIN B] the Activity (RAW264.7 [19]) was “Non-Toxic” and the Activity (Leishmania braziliensis [2]) was 98.25%.

With `O=C(/C=C/c1ccccc1)OCCCc1cn(Cc2ccccc2Br)nn1` the Activity (Leishmania braziliensis [2]) was 57.32% and the Activity (RAW264.7 [6]) was “Non-Toxic”.

In the case of `O=C(/C=C/c1ccccc1)OCc1cn(Cc2ccc(Cl)cc2)nn1`, the solubility [1] is reported as “Insoluble”.

With `O=C(/C=C/c1ccccc1)OCc1cn(Cc2c(Cl)cc(Cl)cc2Cl)nn1` the Activity (Leishmania braziliensis [2]) was 70.38%, the Activity (RAW264.7 [6]) was “Non-Toxic” and the Activity (Leishmania braziliensis [10]) was “inactive”.

With `O=C(/C=C/c1ccccc1)OCCCc1cn(Cc2ccc(I)cc2)nn1` the Activity (Leishmania braziliensis [2]) was 52.07%, the Activity (RAW264.7 [6]) was “Non-Toxic” and the Activity (Leishmania braziliensis [10]) was “Active”.

With `O=C(/C=C/c1ccccc1)OCc1cn(Cc2ccccc2Br)nn1` the Activity (Leishmania braziliensis [2]) was 80.12%, the Activity (RAW264.7 [6]) was “Non-Toxic” and the Activity (Leishmania braziliensis [10]) was “inactive”.

In the case of `O=C(/C=C/c1ccccc1)OCCCc1cn(Cc2ccccc2F)nn1`, the Activity (Leishmania braziliensis [2]) is reported as 19.67% and the Activity (RAW264.7 [6]) is reported as “Non-Toxic”.

With `O=C(/C=C/c1ccccc1)OCCCc1cn(Cc2ccc([N+](=O)[O-])cc2)nn1` the Activity (Leishmania braziliensis [2]) was 20.58%, the Activity (RAW264.7 [6]) was “Non-Toxic” and the Activity (Leishmania braziliensis [10]) was “Active”.

For `O=C(/C=C/c1ccccc1)OCCCc1cn(Cc2ccccc2)nn1`, the Activity (Leishmania braziliensis [2]) was 39.73%, the Activity (RAW264.7 [6]) was “Non-Toxic” and the Activity (Leishmania braziliensis [10]) was “Active”.

For `O=C(/C=C/c1ccc(F)cc1)Oc1ccc2c(c1)C(=O)OC2`, the Activity (Leishmania braziliensis [2]) was 43.87%, the Activity (RAW264.7 [6]) was “Non-Toxic” and the Activity (Leishmania braziliensis [10]) was “Active”.

For `O=C(/C=C/c1ccccc1)OCCCc1cn(Cc2ccc(Br)cc2)nn1`, the Activity (Leishmania braziliensis [2]) was 45.1%, the Activity (RAW264.7 [6]) was “Non-Toxic” and the Activity (Leishmania braziliensis [10]) was “Active”.

With `O=C(/C=C/c1ccccc1)OCCCc1cn(Cc2ccc(OC(F)(F)F)cc2)nn1` the Activity (Leishmania braziliensis [2]) was 65.84%, the Activity (RAW264.7 [6]) was “Non-Toxic” and the Activity (Leishmania braziliensis [10]) was “Active”.

For `O=C(/C=C/c1ccccc1)OCc1cn(Cc2cc(Cl)ccc2Cl)nn1`, the Activity (Leishmania braziliensis [2]) was 78.98%, the Activity (RAW264.7 [6]) was “Non-Toxic” and the Activity (Leishmania braziliensis [10]) was “inactive”.

For `O=C(/C=C/c1ccccc1)OCCCc1cn(Cc2ccc(C(F)(F)F)cc2)nn1`, the Activity (Leishmania braziliensis [2]) was 69.24%, the Activity (RAW264.7 [6]) was “Non-Toxic” and the Activity (Leishmania braziliensis [10]) was “Active”.

With `O=C(/C=C/c1ccccc1)OCCCc1cn(Cc2ccc(F)cc2)nn1` the Activity (Leishmania braziliensis [2]) was 67.84% and the Activity (RAW264.7 [6]) was “Non-Toxic”.
